≈ marks a conversion by molar mass, not a printed value.

Data set [1] concerns Homo sapiens. Put plainly: Ultrafiltration flow rate in critically ill patient with sepsis receiving high-volume continuous venovenous hemofiltration at […], iv administered every 8 hrs by HPLC method. Type of data set: ADME, organism-based. Further details: route intravenous. The settings on record: in vivo.
The species entered for data set [2] is Homo sapiens. Put plainly: Plasma protein binding in patient with acute kidney injury. Type of data set: ADME, organism-based.
Data set [3] has as its system Homo sapiens. Put plainly: Hemofiltration clearance in critically ill patient with sepsis receiving high-volume continuous venovenous hemofiltration at […], iv administered every 8 hrs by HPLC method. Type of data set: ADME, organism-based. The note with it: in vivo. Further details: route intravenous. The procedure, abridged: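 Same 1,000 mg q8h IV bolus regimen on CVVHF. Filter was changed if it was over 3 h old at the start of sampling. Pre- and postfilter blood and ultrafiltrate were collected at matched times over 0–480 min, and all ultrafiltrate was collected for the interval. Concentrations were measured by HPLC-UV. CVVHF clearance = ultrafiltrate amount/AUC0-8; […].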

Data set [4] in a line: fT>MIC in patient with acute kidney injury infected with Burkholderia pseudomallei. Format: functional. The procedure, abridged: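 Ten critically ill septic patients with AKI on high-volume CVVHF received meropenem 1,000 mg every 8 h as a central-venous bolus. Plasma was assayed by HPLC-UV at 298 nm with an ertapenem internal standard. Concentration-time data were compared with an MIC of 4 mg/liter.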

The test system of data set [5] is Burkholderia pseudomallei. Put plainly: Antimicrobial activity against Burkholderia pseudomallei. Format: functional.
The nature of data set [6]: Cmax in critically ill patient with sepsis at […], iv administered every 8 hrs by HPLC method. Type of data set: ADME, organism-based. Further details: route intravenous. The settings on record: human, in vivo. The procedure, abridged:
(§1)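 Meropenem 1,000 mg as reconstituted IV bolus via central venous catheter every 8 h in septic ICU patients on CVVHF. Plasma sampled predose and at 15–480 min, plus 0–8 h urine. Levels measured by validated C18 HPLC-UV at 298 nm with ertapenem internal standard. Noncompartmental analysis used linear trapezoidal AUC0-8 and AUMC, and λz from 2–8 h log-linear regression.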

A short description of data set [7]: Renal clearance in critically ill patient with sepsis at […], iv administered every 8 hrs by HPLC method. Type of data set: ADME, organism-based, Kidney. Further details: route intravenous. The note with it: human, in vivo, read-out: CL_renal (converted). The procedure, abridged: as §1
Data set [8] concerns Homo sapiens. Put plainly: Clearance not mediated by CVVHF in critically ill patient with sepsis at […], iv administered every 8 hrs by HPLC method. Type of data set: ADME, organism-based. Set-up: route intravenous. The note with it: in vivo.

In general, MIC90 refers to the lowest concentration that inhibits either 90% of growth or 90% of the strains tested, depending on the study. The term Cmax denotes the maximum level reached in the sampled fluid or tissue. As for `C[C@@H](O)[C@H]1C(=O)N2C(C(=O)O)=C(S[C@@H]3CN[C@H](C(=O)N(C)C)C3)[C@H](C)[C@H]12` [MEROPENEM], the Activity with Homo sapiens [1] came out at 4.4 L/h; in the data set filed under Homo sapiens [2], 2%. Further, the CL in the data set with Homo sapiens [3] was 3.5 L/h; in the data set with Homo sapiens [8], 2.4 L/h. The “fT>MIC” value in data set [4] turned out to be 40%. For the same compound, in data set [5], the MIC90 came out at 4 µg/mL (≈ 10.4 µM). For the same compound, the Cmax in data set [6] turned out to be 56.6 µg/mL. Moreover, the CL renal at 8 h in data set [7] was 0.0833 mL/min.

The record behind these values is ChEMBL document CHEMBL1275249, “Meropenem dosing in critically ill patients with sepsis receiving high-volume continuous venovenous hemofiltration” (Antimicrob Agents Chemother, 2010).
